# Experimental data from ChEMBL document CHEMBL1151821, “Macrocyclic peptidomimetic beta-secretase (BACE-1) inhibitors with activity in vivo” (Bioorg Med Chem Lett, 2009).
# Tests used:
# Brain [1] = assay: Drug level in APP51/16 transgenic mouse brain expressing human APP at 100 umol/kg, po administered twice at 3 hrs interval measured after 7 hrs of last dose; settings: in vivo
# in vivo [2] = settings: C57BL/6, mouse, brain/plasma, iv, 30 umol/kg
# Brain [3] = assay: Drug level in APP51/16 transgenic mouse brain expressing human APP at 30 umol/kg, iv administered twice at 2 hrs interval measured after 3 hrs of last dose; settings: in vivo
# Brain [4] = assay: Drug level in APP51/16 transgenic mouse brain expressing human APP at 30 umol/kg, iv after 5 hrs; format: ADME, organism-based; settings: in vivo
# Procedure, shortened: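 Single i.v. dose of 30 µmol/kg in APP51/16 transgenic mice (human APP, brain-specific promoter), sacrificed 5 h after dosing. Compound level measured in brain.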
# [5] = Drug level in C57BL/6 mouse brain at 30 umol/kg, iv after 5 hrs; format: ADME, organism-based; settings: read-out: Drug uptake
# Procedure, shortened: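 C57BL/6 mice, single i.v. dose of 30 µmol/kg. Compound levels in brain and plasma followed over 5 h; brain:plasma ratio from 5 min to 5 h.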
# in vivo [6] = settings: C57BL/6, mouse, brain/plasma, iv, 30 umol/kg; remark: listed apart in the source
Drug uptake (Brain [1]),SMILES,Kp at 5 h (in vivo [2]),Drug uptake (Brain [3]),Drug uptake (Brain [4]),concentration at 5 h [5],Kp at 5 min (in vivo [6])
1.5 µmol/kg,CC(C)c1ccc2c(c1)[C@@H](NC[C@@H](O)[C@@H]1C[C@H](C)CCCCCCCCC(=O)N(C)[C@@H](C)C(=O)N1)CC(C)(C)O2,,,,,
,CC(C)c1cccc(CNC[C@@H](O)[C@@H]2C[C@H](C)CCCCCCCCC(=O)N(C)[C@@H](C)C(=O)N2)c1,4,4.3 µmol/kg,1.3 µmol/kg,> 1000 nM,1.5
